Laboratory results reported in ChEMBL document CHEMBL1155387, “Substituted fused bicyclic pyrrolizinones as potent, orally bioavailable hNK1 antagonists” (Bioorg Med Chem Lett, 2010).
Several values for one entry are separate records, joined by “and”; a condition that tells them apart may be missing. Identical values can stand only once. One block for each compound: values may come before it.

How the values were obtained:
Gerbillinae [1] = assay: Inhibition of GR-73632-induced foot tapping in gerbils at 1 mg/kg, iv after 0.1 hrs; format: functional
Substance-P receptor [2] = molecular target: T1, Substance-P receptor (Homo sapiens, UniProt P25103); assay: Displacement of [125I]substance P from human NK1 receptor expressed in CHO cells; format: cell-based
In short: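 Competition binding: [125I]-labelled substance P displaced from cloned human NK1 receptor expressed in CHO cells; IC50 reported as mean of n = 3.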

Substance-P receptor [3] = molecular target: T1, Substance-P receptor; assay: Displacement of [125I]substance P from human NK1 receptor expressed in CHO cells in the presence of 50 percent human serum; format: cell-based
Substance-P receptor [4] = molecular target: T1, Substance-P receptor; assay: Antagonist activity at human NK1 receptor expressed in CHO cells assessed as inhibition of substance P-induced inositol phosphate generation at 100 nM; format: functional, cell-based
Gerbillinae [5] = assay: Inhibition of GR-73632-induced foot tapping in gerbils at 3 mg/kg, iv after 24 hrs; format: functional; settings: for inhibition in vivo at 3 mg/kg: Gerbillinae, iv, 24 h
In short: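 Gerbils dosed iv at 3 mg/kg; foot tapping induced by NK1 agonist GR73632 evaluated 24 h post-dose; percent inhibition of the tapping response.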

Gerbillinae [6] = assay: Inhibition of GR-73632-induced foot tapping in gerbils at 1 mg/kg, iv after 1 hr; format: functional
In short: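 Gerbils given 1 mg/kg iv; GR73632-induced foot tapping challenged 1 h after dosing; inhibition of tapping scored.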

[7] = Displacement of diltiazem […] from calcium channel
In short: (§1)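 Ion-channel binding assay; IC50 values calculated for sodium channel and for calcium channel (diltiazem site).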

[8] = Inhibition of sodium channel; in short: as §1
[9] = Plasma clearance in rat; format: ADME, organism-based
[10] = Half life in rat; format: ADME, organism-based; settings: in vivo
[11] = Volume of distribution in rat; format: ADME, organism-based; settings: in vivo
[12] = Oral bioavailability in rat; format: ADME, organism-based; settings: in vivo
[13] = Ratio of drug level in brain to plasma in rat at 1 mg/kg, iv after 4 hrs; format: ADME, organism-based; parameters: dose 1 mg/kg, route intravenous; settings: brain and plasma
[14] = Plasma clearance in dog; format: ADME, organism-based, Canis lupus familiaris
[15] = Half life in dog; format: ADME, organism-based, Canis lupus familiaris; settings: in vivo
[16] = Volume of distribution in dog; format: ADME, organism-based, Canis lupus familiaris; settings: in vivo
[17] = Oral bioavailability in dog; format: ADME, organism-based, Canis lupus familiaris; settings: in vivo
[18] = Plasma clearance in rhesus monkey; format: ADME, organism-based, Macaca mulatta
[19] = Half life in rhesus monkey; format: ADME, organism-based, Macaca mulatta; settings: in vivo
[20] = Volume of distribution in rhesus monkey; format: ADME, organism-based, Macaca mulatta; settings: in vivo
[21] = Oral bioavailability in rhesus monkey; format: ADME, organism-based, Macaca mulatta; settings: in vivo
Gerbillinae [22] = assay: Inhibition of GR-73632-induced foot taping in iv dosed gerbils after 1 hr; format: functional; settings: read-out: ID50 (the source's name)
Gerbillinae [23] = assay: Inhibition of GR-73632-induced foot taping in iv dosed gerbils after 24 hrs; format: functional; settings: read-out: ID50 (the source's name)
Cytochrome P450 2D6 = Cytochrome P450 2D6 (Homo sapiens, UniProt P10635); assay: Inhibition of CYP2D6; format: ADME
Cytochrome P450 3A4 = Cytochrome P450 3A4 (Homo sapiens, UniProt P08684); assay: Inhibition of CYP3A4; format: ADME
Cytochrome P450 2C9 = Cytochrome P450 2C9 (Homo sapiens, UniProt P11712); assay: Inhibition of CYP2C9; format: ADME
[24] = Stability in rat microsomes assessed as compound remaining after 60 mins; format: ADME, Microsome; settings: read-out: Stability
[25] = Stability in rhesus monkey microsomes assessed as compound remaining after 60 mins; format: ADME, Macaca mulatta, Microsome; settings: read-out: Stability
[26] = molecular target: T2, PXR (nuclear receptor subfamily 1 group I member 2) (Homo sapiens, UniProt O75469); assay: inhibition of human PXR at 10 uM
T2 sequence (O75469 whole entry): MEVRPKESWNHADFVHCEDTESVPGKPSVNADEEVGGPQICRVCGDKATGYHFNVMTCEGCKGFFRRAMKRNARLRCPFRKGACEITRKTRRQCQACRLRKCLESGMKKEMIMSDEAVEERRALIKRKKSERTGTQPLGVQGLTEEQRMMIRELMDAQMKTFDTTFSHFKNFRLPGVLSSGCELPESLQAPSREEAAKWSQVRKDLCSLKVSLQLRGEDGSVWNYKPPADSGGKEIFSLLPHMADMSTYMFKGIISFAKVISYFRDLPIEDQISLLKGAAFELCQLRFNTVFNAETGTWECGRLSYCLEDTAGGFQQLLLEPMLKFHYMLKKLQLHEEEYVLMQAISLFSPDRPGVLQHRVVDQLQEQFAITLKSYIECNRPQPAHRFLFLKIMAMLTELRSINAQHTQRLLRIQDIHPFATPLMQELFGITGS

[27] = Induction of CYP3A4 expression in human LS180 cells relative to rifampin; format: ADME, cell-based
In short: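 Human LS180 cells treated with test compound at 10 µM. CYP3A4 induction is expressed as fold induction.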

[28] = Stability in dog microsomes assessed as compound remaining after 60 mins; format: ADME, Canis lupus familiaris, Microsome; settings: read-out: Stability
[29] = Stability in human microsomes assessed as compound remaining after 60 mins; format: ADME, Microsome; settings: read-out: Stability
[30] = Potency (IC50) in iv dosed gerbil after 1 hr; settings: gerbillinae, plasma
[31] = Potency (IC50) in iv dosed gerbil brain after 1 hr; settings: gerbillinae

T1 sequence (P25103 whole entry): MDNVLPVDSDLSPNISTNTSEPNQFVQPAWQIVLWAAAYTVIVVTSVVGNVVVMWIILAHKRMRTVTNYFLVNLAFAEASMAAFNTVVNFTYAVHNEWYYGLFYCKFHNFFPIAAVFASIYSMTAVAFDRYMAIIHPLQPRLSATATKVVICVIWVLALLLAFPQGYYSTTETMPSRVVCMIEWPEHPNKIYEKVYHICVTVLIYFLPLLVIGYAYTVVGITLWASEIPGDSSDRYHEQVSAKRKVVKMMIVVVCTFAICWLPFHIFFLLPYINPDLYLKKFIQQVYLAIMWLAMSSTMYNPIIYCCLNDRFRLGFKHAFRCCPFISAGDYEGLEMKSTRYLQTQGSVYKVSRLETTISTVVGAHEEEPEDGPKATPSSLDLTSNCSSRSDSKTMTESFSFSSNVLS
Chain of Cytochrome P450 2D6 (P10635 whole entry): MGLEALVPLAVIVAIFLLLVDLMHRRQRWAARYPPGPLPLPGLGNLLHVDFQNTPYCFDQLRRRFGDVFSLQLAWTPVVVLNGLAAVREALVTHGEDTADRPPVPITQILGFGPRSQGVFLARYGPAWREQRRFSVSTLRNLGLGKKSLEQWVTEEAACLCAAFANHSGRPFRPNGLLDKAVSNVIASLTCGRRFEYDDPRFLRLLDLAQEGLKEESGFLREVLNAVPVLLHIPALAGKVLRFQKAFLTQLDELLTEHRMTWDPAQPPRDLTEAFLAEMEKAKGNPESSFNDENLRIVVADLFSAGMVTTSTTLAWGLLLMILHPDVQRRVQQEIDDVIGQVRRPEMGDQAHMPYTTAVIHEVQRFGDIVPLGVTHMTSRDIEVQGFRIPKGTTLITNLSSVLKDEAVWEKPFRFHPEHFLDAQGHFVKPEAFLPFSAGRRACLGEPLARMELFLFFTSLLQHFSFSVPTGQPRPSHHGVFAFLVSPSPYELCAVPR
Chain of Cytochrome P450 3A4 (P08684 whole entry): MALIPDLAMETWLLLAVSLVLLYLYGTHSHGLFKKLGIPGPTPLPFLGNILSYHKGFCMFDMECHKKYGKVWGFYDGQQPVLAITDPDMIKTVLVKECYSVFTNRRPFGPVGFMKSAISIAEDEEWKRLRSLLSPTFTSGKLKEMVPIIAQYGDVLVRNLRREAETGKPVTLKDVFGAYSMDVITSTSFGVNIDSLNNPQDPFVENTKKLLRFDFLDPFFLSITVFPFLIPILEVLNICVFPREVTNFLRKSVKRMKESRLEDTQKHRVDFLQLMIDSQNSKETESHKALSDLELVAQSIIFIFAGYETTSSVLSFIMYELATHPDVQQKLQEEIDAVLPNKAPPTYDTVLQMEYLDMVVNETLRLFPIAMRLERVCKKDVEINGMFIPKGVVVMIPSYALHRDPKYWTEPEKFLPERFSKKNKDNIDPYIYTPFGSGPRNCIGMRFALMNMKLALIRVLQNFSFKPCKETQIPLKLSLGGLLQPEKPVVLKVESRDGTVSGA
Chain of Cytochrome P450 2C9 (P11712 whole entry): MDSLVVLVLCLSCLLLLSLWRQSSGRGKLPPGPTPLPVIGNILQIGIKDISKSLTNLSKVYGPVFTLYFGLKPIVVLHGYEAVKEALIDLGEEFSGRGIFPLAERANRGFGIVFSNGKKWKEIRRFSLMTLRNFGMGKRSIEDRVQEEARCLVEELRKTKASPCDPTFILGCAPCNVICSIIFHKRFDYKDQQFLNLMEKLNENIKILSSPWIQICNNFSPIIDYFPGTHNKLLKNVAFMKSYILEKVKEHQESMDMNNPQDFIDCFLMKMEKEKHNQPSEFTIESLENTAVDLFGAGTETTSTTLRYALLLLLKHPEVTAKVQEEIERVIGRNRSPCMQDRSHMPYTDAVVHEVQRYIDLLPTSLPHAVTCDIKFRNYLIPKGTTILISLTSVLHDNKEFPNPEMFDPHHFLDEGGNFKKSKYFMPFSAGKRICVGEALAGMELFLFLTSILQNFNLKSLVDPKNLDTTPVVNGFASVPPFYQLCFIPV

IC50 (Substance-P receptor [2]): 0.3 nM
IC50 (Substance-P receptor [3]): 43.1 nM
inhibition of substance P-induced inositol phosphate generation (Substance-P receptor [4]): 91%
Structure (SMILES): CC(=O)N1C[C@H](O[C@H](C)c2cc(C(F)(F)F)cc(C(F)(F)F)c2)[C@@H](c2ccc(F)cc2)[C@@H]1CO
inhibition in vivo at 1 mg/kg (Gerbillinae [1]): 49%
inhibition in vivo at 3 mg/kg (Gerbillinae [5]): 0%

IC50 (Substance-P receptor [3]): 2.2 nM
inhibition of substance P-induced inositol phosphate generation (Substance-P receptor [4]): 67%
Structure (SMILES): C[C@@H](O[C@H]1CN2C(=O)CC[C@H]2[C@@H]1c1ccc(F)cc1)c1cc(C(F)(F)F)cc(C(F)(F)F)c1
inhibition in vivo at 1 mg/kg (Gerbillinae [1]): 100%
inhibition in vivo at 3 mg/kg (Gerbillinae [5]): 100%
inhibition in vivo at 1 mg/kg (Gerbillinae [6]): 100%

IC50 (Substance-P receptor [2]): 0.08 nM
IC50 (Substance-P receptor [3]): 0.91 nM
IC50 [7]: 9400 nM and 2600 nM
IC50 [8]: 4360 nM and 2600 nM
clearance [9]: 5.1 mL/min/kg
half-life [10]: 13 h
Vd [11]: 4.2 L/kg
bioavailability [12]: 93%
Kp at 4 h [13]: 1
clearance [14]: 0.8 mL/min/kg
half-life [15]: 128 h
Vd [16]: 2.8 L/kg
bioavailability [17]: 98%
clearance [18]: 1 mL/min/kg
half-life [19]: 80.4 h
Vd [20]: 2.6 L/kg
bioavailability [21]: 68%
INH (Cytochrome P450 2D6): 62.2 µM
INH (Cytochrome P450 3A4): > 100 µM
INH (Cytochrome P450 2C9): > 100 µM
remaining at 1 h [24]: 60%
remaining at 1 h [25]: 23%
inhibition at 10 µM [26]: 31%
Ratio [27]: 13
remaining at 1 h [28]: 73%
remaining at 1 h [29]: 54%
IC50 at 1 h [30]: 8.4 nM
IC50 at 1 h [31]: 3.8 nM
Structure (SMILES): C[C@@H](O[C@H]1CN2C(=O)C(O)C[C@H]2[C@@H]1c1ccc(F)cc1)c1cc(C(F)(F)F)cc(C(F)(F)F)c1 (stereo in doubt; 2b)
inhibition (INH) (Gerbillinae [5]; 3 mg/kg): 100%
ED50 (Gerbillinae [22]): 0.02 mg/kg
ED50 (Gerbillinae [23]): 0.016 mg/kg
